Paper PMC5598146 (Toxicology Reports, 2015)

Legend:
[1] = Relative oral bioavailability of sodium, phosphate and hemisulfate salts in rats; type: in vivo, Sprague-Dawley rats; settings: single oral 30 mg/kg, male rats
Procedure, shortened: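 Male Sprague-Dawley rats, 4/group, received a single 30 mg/kg oral gavage dose in 1% methylcellulose of either parent acid or its sodium, phosphate or sulfate salt. Jugular-catheter blood was drawn at about 15 and 30 min and at 1, 2, 4, 8 and 24 h. Plasma parent was measured by LC/MS/MS with an internal standard. Relative AUClast and Cmax were corrected for molecular-weight differences.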

[2] = tested on: S. typhimurium strains TA98 and TA100; test: Abbreviated Ames; type: cell-based
Procedure, shortened: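 Salmonella TA98 and TA100 plate-incorporation assay per OECD 471, run with and without rat liver S9. Test compound and its decarboxylated impurity were tested at concentrations up to and including 5000 µg/plate, with vehicle and positive controls. Revertant colony counts were compared with vehicle control, and bacterial toxicity was recorded.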

Cc1nc2cccc(OCC(C)(C)C(=O)NC(C)C)c2c(N)c1C(=O)O.Cc1nc2cccc(OCC(C)(C)C(=O)NC(C)C)c2c(N)c1C(=O)O.O=S(=O)(O)O [S1638]
Cmax/Equiv. dose [1]: 1.377 ng/mL/mg/kg | Cmax ([1]; S9632 measured in plasma): 34.80 ± 7.55 ng/mL | %Cmax Relative to S9632 ([1]; corrected for molecular weight, 30 mg/kg): 106.7%

Cc1cc(N)c2c(OCC(C)(C)C(=O)NC(C)C)cccc2n1 [S9379, 4-amino-5-(3-(isopropylamino)-2,2-dimethyl-3-oxopropoxy)-2-methylquinoline]
Concentration with cytotoxicity (reduction in the background lawn) ([2]; TA98 and TA100 without metabolic activation): 5000 μg/plate | Mutagenicity, result ([2]; plate incorporation, up to 5000 μg/plate, ±S9): not mutagenic
